From PubChem BioAssay
proCasp7 act: counter-screen for procaspase-3 activators: activators of human procaspase-7; activation, % at 8.5 µM; actives 0.093% (n = 330,000); recombinant procaspase-7, Ac-DEVD-pNA absorbance 405 nm; D23A/D198A/D206A triple mutant, cannot self-cleave; scale: DMSO 0, 5 µM enzyme 100;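 active = percent activation above the screen-wide mean plus 3 SD, cut at about 25% in these data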
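Test system: Procaspase-7 triple mutant (PC-7 D3A). Also added: Ac-DEVD-pNA substrate, 400 µM as added. Schedule: 1 h enzyme–compound preincubation and 2 h substrate reaction, both 25 °C. Signal: p-Nitroaniline absorbance at 405 nm, read at 0 and 120 min. Control set: low DMSO alone, high DMSO plus 5 µM PC-7.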
PP1 inh: PP1-alpha (human) inhibition in PP5 counter-screen. AID 2235. purified PP1alpha, OMFP fluorescence. P62136. actives 0.9% (n = 320,000). inhibition, % at 6.7 µM;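 active = inhibition above the mean inhibition of all tested compounds plus 3 SD, computed separately for each screening campaign, cut at about 15% in these data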
Target sequence (P62136 whole entry, looked up): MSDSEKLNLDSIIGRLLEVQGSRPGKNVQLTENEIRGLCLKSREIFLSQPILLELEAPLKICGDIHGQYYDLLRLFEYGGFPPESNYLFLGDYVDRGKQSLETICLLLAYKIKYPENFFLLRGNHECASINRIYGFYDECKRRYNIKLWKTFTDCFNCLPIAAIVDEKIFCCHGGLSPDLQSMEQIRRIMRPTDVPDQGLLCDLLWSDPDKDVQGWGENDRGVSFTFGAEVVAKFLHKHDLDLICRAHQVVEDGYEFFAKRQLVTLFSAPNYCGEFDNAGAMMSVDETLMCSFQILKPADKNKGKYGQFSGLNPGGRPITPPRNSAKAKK
PP5 inh: blocks human protein phosphatase 5 activity; P53041; purified PP5c, OMFP substrate fluorescence; inhibition, % at 6.7 µM; actives 0.18% (n = 320,000);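 active = inhibition above the campaign's mean inhibition across all tested compounds plus 3 SD, cut at about 9.5% in these data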;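 also: 0% = DMSO only and 100% = 100 µM cantharidin control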
procasp3 activ: procaspase-3 (human) activation; P42574; recombinant procaspase-3 D3A, Ac-DEVD-pNA absorbance 405 nm; activation, % at 8.5 µM; actives 0.11% (n = 330,000); AID 463141;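 active = activation above the mean of all tested compounds plus 3 SD, cut at about 21% in these data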;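 also: 0% = DMSO alone and 100% = DMSO wells spiked with extra 5 µM PC-3 D3A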
Target sequence (P42574 whole entry D9A/D28A/D175A): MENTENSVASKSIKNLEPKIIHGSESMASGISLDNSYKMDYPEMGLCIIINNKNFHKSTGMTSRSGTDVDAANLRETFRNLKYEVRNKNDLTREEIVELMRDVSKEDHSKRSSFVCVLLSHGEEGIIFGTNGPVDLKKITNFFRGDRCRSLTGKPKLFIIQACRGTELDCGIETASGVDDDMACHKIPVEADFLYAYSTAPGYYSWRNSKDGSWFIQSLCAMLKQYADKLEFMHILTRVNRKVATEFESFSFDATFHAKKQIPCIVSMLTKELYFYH
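Compound: 8.5 µM single point, 0.8% DMSO / Material: Autoprocessing-dead procaspase-3 D3A mutant enzyme / Timing: 1 h preincubation plus 2 h reaction at 25 °C / Medium: Zinc-free HEPES/NaCl buffer with 0.01% Triton X-100 at pH 7.4 / Technique: 405 nm absorbance of p-nitroaniline, reads at 0 and 120 min / Repeats: one well per compound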
PP5 inh confirm: PP5 (human) inhibition, confirmation; shares compounds with PP5 inh; Purified PP5, fluorogenic phosphatase substrate, fluorescence; inhibition, % at 6.7 µM; actives 22% (n = 460); AID 2331; in the data active = inhibition above about 9.5%
PP1 inh counter: PP1 phosphatase inhibition, counter-screen for PP5 inhibitors | shares compounds with PP5 inh | PP1 enzyme, fluorescent phosphatase substrate | inhibition, % at 6.7 µM | AID 2355 | actives 4% (n = 460); in the data active = inhibition above about 16%
Numbers without * were called inactive. Hits are enriched below; roughly 1.2% of the tested compounds scored in any of these assays.

For CN1C(=O)CC(C(=O)Nc2ccc(F)cc2)SC1=Nc1ccc2c(c1)OCO2 (stereo unspecified) the results were proCasp7 act 9, PP1 inh 1, PP5 inh 1 and procasp3 activ 6.
For COC(=O)CCC(=O)OC1(C)C(=O)C=C2C=C(C3CC3)N(c3ccccc3)C=C2C1=O (stereo unspecified) the results were proCasp7 act -15, PP1 inh -1, PP5 inh 11*, procasp3 activ 6, PP5 inh confirm 30* and PP1 inh counter 10.
Screening COC(=O)CCC(=O)OC1(C)C(=O)C=C2C=C(C3CC3)N(CCCCO)C=C2C1=O (stereo unspecified) returned proCasp7 act -7, PP1 inh 7, PP5 inh 14*, procasp3 activ -2, PP5 inh confirm 34* and PP1 inh counter 2.
`CCOc1ccc(C2c3cc(OC)c(OC)cc3CC(=O)N2c2ccc(OC)cc2)cc1` (stereo unspecified) gave proCasp7 act 3, PP1 inh 2, PP5 inh 9.7*, procasp3 activ 2, PP5 inh confirm 1 and PP1 inh counter 0.
`CCOC(=O)C(NC(=O)NC1CCCCC1)(c1ccccc1)C(F)(F)F` (stereo unspecified) gave proCasp7 act 12, PP1 inh -1, PP5 inh -1 and procasp3 activ 7.
Screening CC(CCc1ccccc1)NC(=O)CN1C(=O)NC2(CCCCC2C)C1=O (stereo unspecified) returned proCasp7 act -1, PP1 inh 3, PP5 inh 1 and procasp3 activ 5.
For COC(=O)CCC(=O)OC1(C)C(=O)C=C2C=C(C3CC3)N(CCc3ccccn3)C=C2C1=O (stereo unspecified) the results were proCasp7 act -9, PP1 inh 2, PP5 inh 11*, procasp3 activ -3, PP5 inh confirm 42* and PP1 inh counter 19*.
CC(C)(C)OC(=O)N[C@@H](C(=O)OC(C)(C)C)c1ccccc1 was read as proCasp7 act 3, PP1 inh -3, PP5 inh -1 and procasp3 activ 1.
Screening CCCCC1=NN(C(=O)c2ccncc2)C(O)(C(F)(F)F)C1 (stereo unspecified) returned proCasp7 act 2, PP1 inh -3, PP5 inh 4 and procasp3 activ 3.
COc1ccc(C(=O)/C=C/c2cn(CN3CCN(C)CC3)c3ccccc23)cc1 was read as proCasp7 act -41, PP1 inh 5, PP5 inh 9 and procasp3 activ -31.
Screening CCNC(=S)NS(=O)(=O)c1ccc(CC)cc1 returned proCasp7 act -2, PP1 inh -1, PP5 inh 10.0*, procasp3 activ 3, PP5 inh confirm -3 and PP1 inh counter -2.
Cc1ccc(Nc2nc(/N=C/NO)n[nH]2)cc1C was read as proCasp7 act 12, PP1 inh 2, PP5 inh 11*, procasp3 activ 5, PP5 inh confirm -4 and PP1 inh counter -4.
`COC(=O)C1=C(CSc2nncn2C)NC(=O)NC1c1cc(C)ccc1C` (stereo unspecified) gave proCasp7 act 19, PP1 inh 1, PP5 inh 2 and procasp3 activ -3.
COC(=O)c1ccc(NC(=O)C2C3C=CC(O3)C2C(=O)O)cc1 (stereo unspecified) was read as proCasp7 act -7, PP1 inh 8, PP5 inh 21*, procasp3 activ -34, PP5 inh confirm 5 and PP1 inh counter 6.
COc1ccccc1NS(=O)(=O)c1cc(NC(=O)COc2ccccc2F)ccc1N1CCOCC1 was read as proCasp7 act -12 and procasp3 activ -4.
For Cc1cccc(NC(=O)C2C3C=CC(O3)C2C(=O)O)c1 (stereo unspecified) the results were proCasp7 act -32, PP1 inh -1, PP5 inh 9.8*, procasp3 activ -20, PP5 inh confirm -1 and PP1 inh counter 4.
For COC(=O)c1sccc1NC(=O)C1C2C=CC(O2)C1C(=O)O (stereo unspecified) the results were proCasp7 act -2, PP1 inh -3, PP5 inh 1 and procasp3 activ 6.
For COC(=O)C1=C(CSc2nccn2C)NC(=O)NC1c1cc(C)ccc1C (stereo unspecified) the results were proCasp7 act 4, PP1 inh -4, PP5 inh 9.9*, procasp3 activ -2, PP5 inh confirm -4 and PP1 inh counter -4.
`CCOc1ccc(N(CC(=O)Nc2c(C)cccc2C)S(=O)(=O)c2c(C)[nH]c(=O)[nH]c2=O)cc1` gave proCasp7 act 3, PP1 inh -8, PP5 inh 12*, procasp3 activ 3, PP5 inh confirm -7 and PP1 inh counter -6.
For O=C(NCC1CCCO1)c1ccc(Cl)c(S(=O)(=O)N2CCCCC2)c1 (stereo unspecified) the results were proCasp7 act -8, PP1 inh -4, PP5 inh -1 and procasp3 activ -6.
For CCNC(=S)NS(=O)(=O)c1ccc(C)cc1 the results were proCasp7 act -2, PP1 inh -1, PP5 inh 1 and procasp3 activ -2.
For O=C(Nc1cc(C(F)(F)F)cc(C(F)(F)F)c1)c1ccc(Cn2cc(C(F)(F)F)ccc2=O)cc1 the results were proCasp7 act -1, PP1 inh 3, PP5 inh 11*, procasp3 activ 8, PP5 inh confirm 11* and PP1 inh counter 1.
Cc1ccc(C(=O)NNc2cc(N3CCCC3)nc(N3CCCC3)n2)cc1 was read as proCasp7 act -13, PP1 inh 12, PP5 inh 17*, procasp3 activ -1, PP5 inh confirm 40* and PP1 inh counter -1.
Cc1onc(-c2c(Cl)cccc2Cl)c1C(=O)N/N=C(\N)COc1ccc(Cl)cc1 was read as proCasp7 act -3, PP1 inh 14, PP5 inh 12*, procasp3 activ 12, PP5 inh confirm 0 and PP1 inh counter 7.
Screening Cc1cccc(NC(=O)C2CCN(S(C)(=O)=O)CC2)c1C returned proCasp7 act 5, PP1 inh -1, PP5 inh 11*, procasp3 activ 5, PP5 inh confirm -8 and PP1 inh counter -6.
Screening Cc1cccc(NC(=O)C2C3C=CC(O3)C2C(=O)O)c1C (stereo unspecified) returned proCasp7 act 0, PP1 inh 2, PP5 inh 10*, procasp3 activ 5, PP5 inh confirm 0 and PP1 inh counter 4.
`CCSc1nnc(NC(=O)CSc2nc3c(c(=O)n2-c2ccccc2)SCC3)s1` gave proCasp7 act 9, PP1 inh -4, PP5 inh 12*, procasp3 activ 2, PP5 inh confirm -4 and PP1 inh counter -2.
For Cn1c(SCC(=O)Nc2ccc(C(=O)O)cc2)nc2scc(-c3ccccc3Cl)c2c1=O the results were proCasp7 act 7 and procasp3 activ 1.
